An excerpt weighted towards active compounds, which were near 1.2% of everything screened.
S1P3 antagonist – S1P3 (human) receptor antagonism; CHO S1P3 NFAT-BLA reporter, FRET fluorescence, antagonist mode; inhibition, % at 4.98 µM; 0.27% of 170,000 active;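 active = inhibition above the plate cutoff, the mean inhibition of test wells on that plate plus 3 SD, cut at about 28% in these data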;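 also: cells challenged with S1P at its EC80 of 0.8 µM; blue over green emission ratio from cleaved BLA substrate after 4 h stimulation; 0% = S1P-stimulated wells and 100% = unstimulated DMSO-only wells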
S1P4 ag – activates the human S1P4 receptor; activation, % at 4.98 µM; AID 1509; O95977; 0.35% of 220,000 active; S1P4-expressing cell line, agonist reporter assay; in the data active = activation above about 11%;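 also: 0% = DMSO vehicle and 100% = reference agonist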
Target sequence (O95977 whole entry, looked up): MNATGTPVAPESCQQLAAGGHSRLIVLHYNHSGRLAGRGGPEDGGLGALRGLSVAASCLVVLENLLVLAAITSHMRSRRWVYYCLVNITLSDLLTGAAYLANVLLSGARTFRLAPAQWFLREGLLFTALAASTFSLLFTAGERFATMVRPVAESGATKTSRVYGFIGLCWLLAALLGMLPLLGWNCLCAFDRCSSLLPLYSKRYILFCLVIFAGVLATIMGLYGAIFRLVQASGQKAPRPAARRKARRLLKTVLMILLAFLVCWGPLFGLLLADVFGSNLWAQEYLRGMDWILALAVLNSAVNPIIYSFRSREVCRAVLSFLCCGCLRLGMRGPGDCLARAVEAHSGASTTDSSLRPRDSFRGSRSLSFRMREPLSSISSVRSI
Calb biofilm kill – mixtures killing C. albicans biofilm; C. albicans biofilm persisters + clotrimazole, fluorescence viability; primary screen in compound mixtures of four per well; inhibition, % at 7.6 µM; 0.02% of 120,000 active; AID 1242;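 active = inhibition above 30.3% in the primary screen of four-compound pools, then above 30% when the compound was retested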;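 also: compounds exposed to preformed 24 h biofilms for 48 h; 0% = untreated biofilm control and 100% = clotrimazole plus chlorhexidine kill blank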
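System: C. albicans CAF4-2 wild-type biofilms; Medium: RPMI/MOPS medium, pH 7.0; Reagent: Clotrimazole, 50 µg/mL; Times: biofilm formation 24 h, compound exposure 48 h, 37 °C; Detection: 2-h Alamar Blue fluorescence, 535/590 nm excitation/emission; Evaluation: percent inhibition of biofilm viability.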
Rad51 HR inh – blocks human Rad51 in homologous recombination. 0.085% of 200,000 active. Q06609. AID 1385. inhibition, % at 10 µM. hRad51 DNA strand exchange, fluorescence dequenching;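 active = inhibition above 40% at the single screening dose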;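 also: 0% = DMSO control wells and 100% = blanks with heterologous ssDNA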
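System: hRad51 filaments on single-stranded DNA; reagent: Fluorescein- and BHQ1-tagged 47-mer duplex; compound dosing: one concentration, 10 µM final; timing: filaments 15 min 37 °C, then compound 30 min; measured by: fluorescein emission 520 nm, excitation 485 nm; benchmarks: per-plate controls and blanks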
Efa HMGR inh – blocks class II HMG-CoA reductase of Enterococcus faecalis | purified E. faecalis HMGR, NADPH absorbance 340 nm kinetic | inhibition, % at 10 µM | AID 1066 | 0.41% of 190,000 active;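 active = inhibition above a set limit, the median over all tested compounds plus 3 SD, cut at about 9.5% in these data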;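 also: enzyme runs in reverse so mevalonate oxidation gives rising NADPH absorbance; 0% = complete reaction with DMSO and 100% = background rate lacking mevalonate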
S1P4 antag – antagonists of human S1P4 receptor | O95977 | S1P4-expressing cells, antagonist mode, reporter read-out | inhibition, % at 4.98 µM | 0.26% of 220,000 active; in the data active = inhibition above about 29%;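 also: 0% = wells stimulated with agonist and 100% = vehicle wells without agonist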
* = called active by the depositor; i = inactive; . = no result given.

SMILES	S1P3 antagonist	S1P4 ag	Calb biofilm kill	Rad51 HR inh	Efa HMGR inh	S1P4 antag
CCCCC(=O)Nc1nnc(C2=COCCO2)o1	-11.8	2.7	2.5	2.6	17.5*	7.6
c1ccc(-c2nnsc2-c2nc3ccccc3[nH]2)cc1	6.3	1.1	4.8	-0.6	12.1*	0.9
O=C(Nc1ccc(N2CCOCC2)cc1)Nc1ccc(Cl)c(Cl)c1	.	-0.2	.	-1.6	-0.6	6.6
CCCc1[nH]nc2c1C(c1ccncc1)C(C#N)=C(N)O2 (stereo not drawn)	8.9	-1.1	.	9.4	-5.9	-2.0
Cc1ccccc1NC(=S)N(CCN1CCCCCC1)Cc1cccs1	1.0	1.6	11.2	10.1	10.4*	-11.1
CN1/C(=C\C(=O)Nc2ccc(F)cc2)C(C)(C)c2ccccc21	3.5	4.5	4.2	-2.6	-7.4	11.3
Cc1ccc2oc(-c3ccc(NC(=O)CC(C)C)cc3)nc2c1	54.0*	0.2	.	1.1	-4.7	13.7
Cc1csc(SCC(=O)NC(=O)NCCC(C)C)n1	7.3	-1.6	9.1	7.5	1.6	3.4
COc1ccc(C(=O)Nc2ccc(C(F)(F)F)n(C)c2=O)cc1	5.0	1.2	15.6	-5.5	11.4*	1.1
O=C1CN(C(=O)CSc2nnc3ccccn23)c2ccccc2N1	-7.9	1.7	19.2	-2.7	12.2*	-0.6
O=C(/C=C\Nc1ccc(Cl)cn1)c1ccc(Br)cc1	-5.1	0.8	6.8	-6.3	10.9*	-8.4
COc1ccc(C(C)(C)C)cc1NC(=O)Nc1ccc2c(c1)OCO2	59.4*	-2.2	.	.	1.1	0.6
O=C(/C=C/c1ccc(Cl)c([N+](=O)[O-])c1)Nc1ccc(NC(=O)c2ccco2)cc1	-6.8	0.3	12.1	-6.2	-0.9	-3.8
Cc1ccc(CN2CCN(/N=C/c3cc(Br)ccc3O)CC2)cc1	.	1.2	.	6.9	-6.8	2.8
NNc1nc2c(Cl)ccc(Cl)c2s1	-0.8	0.4	14.8	-1.8	18.7*	-24.8
COc1cccc2c1C(CO)N1C(C#N)C3CC(C(=O)O)C(C1C2)N3C (stereo not drawn)	27.0	-0.1	25.7	-4.8	.	93.6*
CCC(=O)N1c2ccccc2-c2nnc(SC)nc2OC1c1ccc(OC)c(OC)c1 (stereo not drawn)	-5.5	-1.4	.	-2.6	4.5	-6.5
CCN1CCCc2cc(CN(CCN3CCOCC3)C(=S)Nc3ccccc3OC)ccc21	-5.3	-3.2	0.1	-6.2	1.2	-4.7
COc1ccc(S(=O)(=O)/N=C2/C=CC(=O)C(C)=C2C)cc1	.	-3.2	.	-0.4	1.6	-7.3
Cc1ccccc1NC(=O)C1CC(=O)n2ncnc2N1 (stereo not drawn)	-1.7	-0.3	19.2	-8.5	.	0.2
CC1CCCCC1NC(=S)Nc1ccc(Cl)cc1Cl (stereo not drawn)	14.3	-2.4	12.7	40.7*	-8.9	0.2
COc1ccc2[nH]c3c(C)c4ccncc4c(C)c3c2c1	-14.8	4.0	17.0	47.5*	.	-92.6
Cc1cc(NC(=O)CN2C(=O)[C@@H]3[C@H](C2=O)[C@@H]2C[C@H]3C(Br)C2Br)no1 (stereo partly drawn)	-0.9	0.4	10.1	3.0	.	-3.1
CN(C)CCCNC(=O)c1cc(C(=O)C2CCCCC2)c[nH]1	-4.0	1.6	10.5	4.8	16.8*	-13.2
FC(F)(F)c1cnc(Oc2ccc(-c3nnco3)cc2)c(Cl)c1	-21.5	-0.2	.	3.2	-15.8	-17.3
SMILES	S1P3 antagonist	S1P4 ag	Calb biofilm kill	Rad51 HR inh	Efa HMGR inh	S1P4 antag
CCC(=O)c1ccc(N2CCN(C(=O)c3ccccc3)CC2)c(F)c1	9.3	1.2	25.6	-5.8	1.7	-2.2
Cc1noc(C)c1C(=O)NCc1ccccc1	.	-3.8	.	-2.2	-0.6	5.3
CCn1c(=O)c2cc(C(=O)N3CCCC3)sc2c2ccccc21	57.3*	-1.4	18.1	.	-4.0	-4.1
Cc1ccc(NC(=O)C(=O)NNC(=O)c2cccs2)cc1	-2.8	2.6	15.3	6.5	10.3*	-16.1
O=C1CC(C(=O)Nc2ccccc2)N=C(N2CCOCC2)N1 (stereo not drawn)	-13.6	3.1	.	-1.1	-2.2	-20.2
CCOC(=O)C1CCCN(C(=O)c2cnn3c(C(F)F)cc(-c4ccc(C)cc4)nc23)C1 (stereo not drawn)	76.5*	1.0	.	-20.3	-2.1	-7.0
CCOC(=O)Cc1csc(NC(=O)CSc2nnc(-c3ccc(F)cc3)o2)n1	-5.3	0.7	.	5.3	-5.5	-4.4
CCCNCc1cc(OC)c(OCc2ccccc2)cc1Br	0.6	0.0	9.5	.	19.1*	-6.2
Nc1ncnc2c1ncn2[C@@H]1O[C@H](CO)[C@@H](O)[C@@H]1O	.	.	.	-1.4	.	.
COc1ccc(C2C(C(C)=O)=C(Nc3ccccc3)CC(C)(O)C2C(C)=O)cc1OC (stereo not drawn)	.	1.0	15.5	5.8	13.6*	-14.8
Cc1[nH]nc2c1C(c1ccsc1)C1=C(CC(C)(C)CC1=O)N2 (stereo not drawn)	-7.8	0.6	9.3	0.8	14.8*	-1.2
Cc1cc(C)cc(Cn2ncc(Cl)c(Cl)c2=O)c1	-6.4	-0.6	9.4	-7.0	0.0	-2.4
Cc1nn(C)c(C)c1N1C(=O)c2cccc3c(N)ccc(c23)C1=O	1.0	0.8	12.2	i	-1.6	17.7
COc1ccccc1NC(=O)N1CCCC(C(=O)Nc2cccc(C)c2C)C1 (stereo not drawn)	-6.2	0.7	.	0.6	-0.8	-3.2
O=C(CSc1nc2[nH]ncc2c(=O)n1-c1ccccc1Br)NCc1ccco1	82.8*	-0.7	.	1.2	2.0	-10.6
O=P(c1ccccc1)(c1ccccc1)C(O)c1ccco1 (stereo not drawn)	.	-3.5	.	-7.9	-6.8	-10.4
O=C(NCc1cccnc1)c1ccc(-c2ccc(Cl)cc2)o1	-12.6	-0.5	10.5	8.4	2.5	-10.5
C/C(=N/NC(=O)c1cc(O)c(O)c(O)c1)c1ccc([N+](=O)[O-])cc1	4.9	1.9	8.4	10.3	20.9*	-17.1
CCOC(=O)CCC(NC(=O)CC(=O)NC(CCC(=O)OCC)C(=O)OCC)C(=O)OCC (stereo not drawn)	-0.2	-0.7	49.2	0.8	10.3*	-7.4
CCN(CC)C(=O)N1CCn2c(nc3ccccc32)C1	.	-4.0	5.3	-5.1	-0.6	0.5
O=C(Cn1ncc2c1-c1ccccc1OC2)N1CCN(Cc2ccccc2)CC1	3.9	0.3	23.6	.	.	9.3
CC1=C(C)/C(=N\OS(=O)(=O)c2ccc(C)cc2)C=CC1=O	0.3	0.6	7.2	-1.2	-1.1	43.3*

Bioassay records as filed in PubChem BioAssay.
